This is an account of results in ChEMBL document CHEMBL1144338, “N-Acyl arylsulfonamides as novel, reversible inhibitors of human steroid sulfatase” (Bioorg Med Chem Lett, 2005).

Experiment [1] concerns the target T1, Steryl-sulfatase (Homo sapiens, UniProt P08842).
T1 sequence (P08842 whole entry): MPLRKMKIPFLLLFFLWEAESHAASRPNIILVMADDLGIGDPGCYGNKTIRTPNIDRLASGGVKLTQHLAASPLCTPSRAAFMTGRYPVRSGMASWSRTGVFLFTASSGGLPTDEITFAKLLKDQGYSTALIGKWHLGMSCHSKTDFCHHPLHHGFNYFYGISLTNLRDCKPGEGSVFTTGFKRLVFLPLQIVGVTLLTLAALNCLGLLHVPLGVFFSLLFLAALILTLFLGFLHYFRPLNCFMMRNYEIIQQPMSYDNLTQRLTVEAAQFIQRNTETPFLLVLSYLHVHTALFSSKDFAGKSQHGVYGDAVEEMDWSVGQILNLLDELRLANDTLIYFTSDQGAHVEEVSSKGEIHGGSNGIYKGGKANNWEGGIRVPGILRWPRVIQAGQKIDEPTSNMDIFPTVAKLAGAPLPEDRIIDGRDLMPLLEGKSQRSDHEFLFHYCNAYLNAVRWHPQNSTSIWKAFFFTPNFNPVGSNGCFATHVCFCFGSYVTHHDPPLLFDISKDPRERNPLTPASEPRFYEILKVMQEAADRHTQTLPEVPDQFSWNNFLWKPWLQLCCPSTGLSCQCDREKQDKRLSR
Kind of experiment: Inhibitory concentration against human steroid sulfatase expressed in CHO cells. It counts as cell-based. In a few lines:
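Intact recombinant CHO cells overexpressing STS, live-cell variant for reversible inhibitors; 4-methylumbelliferyl sulfate substrate at 0.5 mM, 4 h incubation with inhibitor; fluorimetric read-out of substrate cleavage, IC50 determined.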

For experiment [2], the target named is T1, Steryl-sulfatase. The experiment is described as follows: Inhibitory concentration against human steroid sulfatase. Summed up: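 Human STS purified to homogeneity from recombinant CHO cells; fluorimetric assay following cleavage of 4-methylumbelliferyl sulfate (fixed at 0.75 mM) at 37 °C, 1 h incubations with or without inhibitor. Initial velocity taken from the linear phase as fluorescence units per min; IC50 derived by a previously described method.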

Experiment [3] addresses T1, Steryl-sulfatase. Kind of experiment: Inhibitory constant against human steroid sulfatase. In a few lines: (§1)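 Purified human STS (from recombinant CHO cells) at 37 °C; 4-methylumbelliferyl sulfate cleavage monitored fluorimetrically, substrate varied 0.05–2 mM at several inhibitor concentrations. Initial velocities from the linear phase (fluorescence units per min); Ki calculated from Hanes plots ([S]/v versus [S]).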

Experiment [4] has as its target T1, Steryl-sulfatase. Kind of experiment: Inhibitory constant against human Steroid sulfatase. In a few lines:
as §1

SMILES strings stand for the structures.

The term IC50 denotes the midpoint of a concentration-inhibition curve. Higher therefore signals weaker potency in that assay. As a reminder, the Ki is the equilibrium dissociation constant of an inhibitor or competing ligand from its target. High values mean lower affinity, low ones higher affinity. `CC(C)(C)OC(=O)N1CCN(C(=O)NS(=O)(=O)c2ccc(Cl)cc2)CC1`: the half-inhibitory concentration (IC50) in experiment [1] was determined as 12000 nM; in experiment [2] it was 3600 nM. The same compound displayed a Ki in experiment [3] of 14500 nM.

Regarding `CC(C)(C)OC(=O)N1CCC(C(=O)NS(=O)(=O)c2c(Cl)sc(Cl)c2Br)CC1`, the results for the IC50 in experiment [1] and in experiment [2] were 270 nM and 26 nM, respectively. Moreover, in experiment [4], the Ki was found to be 12 nM.

In experiment [1], `CC(C)(C)OC(=O)N1CCC(C(=O)NS(=O)(=O)c2c(Cl)cccc2Cl)CC1` came in with an IC50 of 9900 nM.

On to `CC(C)(C)OC(=O)N1CCC(C(=O)NS(=O)(=O)c2ccc(Cl)cc2)CC1`, for which the IC50 was found to be 9800 nM in experiment [1] and 8600 nM in experiment [2]. For the same compound, affinity in experiment [3] was put at a Ki of 16100 nM.

The compound `CC(C)(C)OC(=O)N1CCC(C(=O)NS(=O)(=O)c2cc(Cl)cc(Cl)c2)CC1` came in with an IC50 in experiment [1] of 1260 nM.

In the case of `O=C(Cc1ccccc1)O[C@H]1C[C@H]2CC[C@@H](C1)N2C(=O)NS(=O)(=O)c1ccc(Cl)cc1`, the IC50 in experiment [1] worked out at 6270 nM; in experiment [2], 910 nM.

Turning to `CC(C)(C)OC(=O)N1CCC(C(=O)NS(=O)(=O)c2cc(C(F)(F)F)cc(C(F)(F)F)c2)CC1`, the IC50 in experiment [1] worked out at 780 nM; in experiment [2], 210 nM. This compound came in with a Ki in experiment [3] of 220 nM.
